Here are results for 20 compounds from ChEMBL document CHEMBL3632617, “Chrysin-benzothiazole conjugates as antioxidant and anticancer agents” (Bioorg Med Chem Lett, 2015).

In brackets after ≈: the same amount, converted by molar mass.

A short description of data set [1]: Antioxidant activity assessed as ABTS radical scavenging activity after 10 mins by UV-Visible spectrophotometric analysis. Format: physicochemical. An outline of the steps: (§1)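 Radical scavenging by DPPH (Brand–Williams method) and by ABTS radical-cation decolorization via single electron transfer. Ascorbic acid served as the reference. IC50 is the concentration that inhibits 50% of the radicals. Results are the average of triplicate analyses.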

The nature of data set [2]: Antioxidant activity assessed as DPPH radical scavenging activity after 25 mins by UV-Visible spectrophotometric analysis. The format is physicochemical. An outline of the steps:
as §1

In data set [3] the test system is SK-OV-3. As to the kind of experiment: Cytotoxicity against human SKOV3 cells after 48 hrs by SRB assay. The format is functional, cell-based. The following applies: SK-OV-3, 48 h. An outline of the steps: (§2)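 Cell lines (HeLa, CaSki, SK-OV-3, MDCK) were obtained from ATCC. The colorimetric end point used the protein-binding dye sulforhodamine B.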
The nature of data set [4]: Cytotoxicity against human CaSki cells after 48 hrs by SRB assay. Conditions: Ca-Ski. The format is functional, cell-based. An outline of the steps: as §2
For data set [5], the system named is HeLa. As to the kind of experiment: Cytotoxicity against human HeLa cells after 48 hrs by SRB assay. The format is functional, cell-based. An outline of the steps: as §2
Data set [6] concerns MDCK. The data set can be described thus: Cytotoxicity against MDCK cells after 48 hrs by SRB assay. Conditions: Canis lupus familiaris. Format: cell-based. An outline of the steps: as §2
Data set [7] deals with HeLa. The data set can be described thus: Cytotoxicity against human HeLa cells. The format is functional, cell-based.

As to `O=C1O[C@H]([C@@H](O)CO)C(O)=C1O` [ASCORBIC ACID], the 50% inhibitory concentration (IC50) is 5.0925 µg/mL (≈ 28.9 µM) in data set [1] and 12.72 µg/mL (≈ 72.2 µM) in data set [2].
For `O=c1cc(-c2ccccc2)oc2cc(OCCCCNc3nc4ccc(Br)cc4s3)cc(O)c12`, the IC50 in data set [1] was 6.565 µg/mL (≈ 12.2 µM); in data set [3], 35.1 µg/mL (≈ 65.3 µM); in data set [4], 12.4 µg/mL (≈ 23.1 µM); in data set [5], 6.56 µg/mL (≈ 12.2 µM); in data set [2], 16.09 µg/mL (≈ 29.9 µM). This compound had a CC50 in data set [6] of 289 µg/mL (≈ 538 µM).
Consider `CCC(=O)c1ccc2nc(NCCCCOc3cc(O)c4c(=O)cc(-c5ccccc5)oc4c3)sc2c1`, for which the IC50 in data set [1] was 7.157 µg/mL (≈ 13.9 µM); in data set [3] it was 35.6 µg/mL (≈ 69.3 µM); in data set [4], 17.8 µg/mL (≈ 34.7 µM); in data set [5], 6.26 µg/mL (≈ 12.2 µM); in data set [2], 32.23 µg/mL (≈ 62.6 µM). The same compound registered a CC50 in data set [6] of 296 µg/mL (≈ 574 µM).
For the compound `N#Cc1ccc2nc(NCCCCOc3cc(O)c4c(=O)cc(-c5ccccc5)oc4c3)sc2c1`, the IC50 in data set [1] was 6.543 µg/mL (≈ 13.5 µM); in data set [3], 43.7 µg/mL (≈ 90.4 µM); in data set [4], 18.8 µg/mL (≈ 39 µM); in data set [5], 8.53 µg/mL (≈ 17.6 µM); in data set [2], 15.56 µg/mL (≈ 32.2 µM). In addition, the CC50 in data set [6] turned out to be 312 µg/mL (≈ 646 µM).
On to `Cc1ccc2nc(NCCCCOc3cc(O)c4c(=O)cc(-c5ccccc5)oc4c3)sc2c1`, for which the IC50 in data set [1] is 8.785 µg/mL (≈ 18.6 µM); in data set [3], 48.4 µg/mL (≈ 102 µM); in data set [4], 15.5 µg/mL (≈ 32.9 µM); in data set [5], 6.56 µg/mL (≈ 13.9 µM); in data set [2], 28.13 µg/mL (≈ 59.5 µM). It took 294 µg/mL (≈ 621 µM) to reach half-maximal cytotoxicity in data set [6] (CC50).
For `O=c1cc(-c2ccccc2)oc2cc(OCCCCNc3nc4ccc(Cl)cc4s3)cc(O)c12`, the IC50 was 4.156 µg/mL (≈ 8.43 µM) in data set [1]; 39.2 µg/mL (≈ 79.6 µM) in data set [3]; 12.4 µg/mL (≈ 25.2 µM) in data set [4]; 5.95 µg/mL (≈ 12.1 µM) in data set [5]; 13.16 µg/mL (≈ 26.7 µM) in data set [2]. Moreover, the midpoint of cytotoxicity in data set [6], the CC50, lay at 338 µg/mL (≈ 685 µM).
As for `CCCC(=O)c1ccc2nc(NCCCCOc3cc(O)c4c(=O)cc(-c5ccccc5)oc4c3)sc2c1`, the IC50 was 8.535 µg/mL (≈ 16.1 µM) in data set [1]; 41.6 µg/mL (≈ 78.7 µM) in data set [3]; 17.8 µg/mL (≈ 33.6 µM) in data set [4]; 7.17 µg/mL (≈ 13.6 µM) in data set [5]; 38.98 µg/mL (≈ 73.7 µM) in data set [2]. For the same compound, the CC50 in data set [6] was determined as 278 µg/mL (≈ 525 µM).
Regarding `O=c1cc(-c2ccccc2)oc2cc(OCCCCNc3nc4ccc(C(F)(F)F)cc4s3)cc(O)c12`, the IC50 in data set [1] was found to be 4.953 µg/mL (≈ 9.41 µM); in data set [3] it was 37.2 µg/mL (≈ 70.6 µM); in data set [4], 11.2 µg/mL (≈ 21.3 µM); in data set [5], 7.84 µg/mL (≈ 14.9 µM); in data set [2], 16.27 µg/mL (≈ 30.9 µM). The compound further gave a CC50 in data set [6] of 278 µg/mL (≈ 529 µM).
Consider `O=c1cc(-c2ccccc2)oc2cc(OCCCCNc3nc4ccc(I)cc4s3)cc(O)c12`, for which the IC50 in data set [1] was found to be 9.836 µg/mL (≈ 16.8 µM); in data set [3], 56.4 µg/mL (≈ 96.6 µM); in data set [4] it was 13.2 µg/mL (≈ 22.5 µM); in data set [5], 8.12 µg/mL (≈ 13.9 µM); in data set [2], 25.44 µg/mL (≈ 43.5 µM). In data set [6], the midpoint of cytotoxicity, the CC50, lay at 298 µg/mL (≈ 510 µM).
Take `O=C(O)c1ccc2nc(NCCCCOc3cc(O)c4c(=O)cc(-c5ccccc5)oc4c3)sc2c1`: the IC50 in data set [1] is 6.742 µg/mL (≈ 13.4 µM); in data set [3], 43.3 µg/mL (≈ 86.3 µM); in data set [4], 12.1 µg/mL (≈ 24 µM); in data set [5], 8.42 µg/mL (≈ 16.8 µM); in data set [2] it was 21.66 µg/mL (≈ 43.1 µM). In data set [6], this compound yielded a CC50 of 324 µg/mL (≈ 645 µM).
For `O=c1cc(-c2ccccc2)oc2cc(OCCCCNNc3nc4ccccc4s3)cc(O)c12`, the IC50 in data set [1] is 8.734 µg/mL (≈ 18.4 µM); in data set [3], 51.7 µg/mL (≈ 109 µM); in data set [4] it was 14.6 µg/mL (≈ 30.9 µM); in data set [5] it was 4.64 µg/mL (≈ 9.79 µM); in data set [2], 24.34 µg/mL (≈ 51.4 µM). This compound registered a CC50 in data set [6] of 316 µg/mL (≈ 668 µM).
With `O=c1cc(-c2ccccc2)oc2cc(OCCCCNc3nc4c(F)cc(F)cc4s3)cc(O)c12`, the IC50 amounted to 5.764 µg/mL (≈ 11.7 µM) in data set [1]; 36.8 µg/mL (≈ 74.5 µM) in data set [3]; 10.8 µg/mL (≈ 21.9 µM) in data set [4]; 5.56 µg/mL (≈ 11.2 µM) in data set [5]; 15.12 µg/mL (≈ 30.6 µM) in data set [2]. For the same compound, the CC50 in data set [6] was 307 µg/mL (≈ 621 µM).
Take `CC(=O)Nc1ccc2nc(NCCCCOc3cc(O)c4c(=O)cc(-c5ccccc5)oc4c3)sc2c1`: the IC50 in data set [1] is 8.355 µg/mL (≈ 16.2 µM); in data set [3], 51.3 µg/mL (≈ 99.4 µM); in data set [4], 11.4 µg/mL (≈ 22 µM); in data set [5] it was 6.91 µg/mL (≈ 13.4 µM); in data set [2] it was 29.16 µg/mL (≈ 56.6 µM). In data set [6], this compound registered a CC50 of 291 µg/mL (≈ 565 µM).
`O=c1cc(-c2ccccc2)oc2cc(OCCCCNc3nc4ccccc4s3)cc(O)c12`: the 50% inhibitory concentration (IC50) in data set [1] amounted to 8.567 µg/mL (≈ 18.7 µM); in data set [3], 48.5 µg/mL (≈ 106 µM); in data set [4], 14.6 µg/mL (≈ 31.9 µM); in data set [5] it was 4.75 µg/mL (≈ 10.4 µM); in data set [2], 26.45 µg/mL (≈ 57.7 µM). The same compound came in with a CC50 in data set [6] of 348 µg/mL (≈ 758 µM).
For `COc1ccc2nc(NCCCCOc3cc(O)c4c(=O)cc(-c5ccccc5)oc4c3)sc2c1`, the IC50 in data set [1] was 7.356 µg/mL (≈ 15.1 µM); in data set [3] it was 38.1 µg/mL (≈ 78.1 µM); in data set [4], 16.1 µg/mL (≈ 33 µM); in data set [5] it was 6.15 µg/mL (≈ 12.6 µM); in data set [2], 23.87 µg/mL (≈ 48.9 µM). The 50% cytotoxic concentration (CC50) in data set [6] stood at 285 µg/mL (≈ 583 µM).
In data set [7], `O=c1cc(-c2ccccc2)oc2cc(O)cc(O)c12` [CHRYSIN] came in with an IC50 of 10.9 µg/mL (≈ 43 µM).
In the case of `CC(=O)c1ccc2nc(NCCCCOc3cc(O)c4c(=O)cc(-c5ccccc5)oc4c3)sc2c1`, the IC50 in data set [1] was 7.026 µg/mL (≈ 14 µM); in data set [3], 34.3 µg/mL (≈ 68.4 µM); in data set [4], 14.5 µg/mL (≈ 29 µM); in data set [5], 7.78 µg/mL (≈ 15.6 µM); in data set [2], 30.72 µg/mL (≈ 61.4 µM). The compound further gave a CC50 in data set [6] of 311 µg/mL (≈ 621 µM).
As for `O=c1cc(-c2ccccc2)oc2cc(OCCCCNc3nc4ccc([N+](=O)[O-])cc4s3)cc(O)c12`, the IC50 in data set [1] came out at 8.135 µg/mL (≈ 16.2 µM); in data set [3], 41.4 µg/mL (≈ 82.3 µM); in data set [4], 13.2 µg/mL (≈ 26.3 µM); in data set [5], 6.44 µg/mL (≈ 12.8 µM); in data set [2], 30.25 µg/mL (≈ 60.1 µM). The compound further gave a CC50 in data set [6] of 310 µg/mL (≈ 615 µM).
As for `O=c1cc(-c2ccccc2)oc2cc(OCCCCNc3nc4ccc(F)cc4s3)cc(O)c12`, the IC50 was determined as 5.246 µg/mL (≈ 11 µM) in data set [1]; 33.7 µg/mL (≈ 70.8 µM) in data set [3]; 13.4 µg/mL (≈ 28 µM) in data set [4]; 5.03 µg/mL (≈ 10.6 µM) in data set [5]; 14.74 µg/mL (≈ 30.9 µM) in data set [2]. In data set [6], this compound yielded a CC50 of 324 µg/mL (≈ 680 µM).
On to `CCOc1ccc2nc(NCCCCOc3cc(O)c4c(=O)cc(-c5ccccc5)oc4c3)sc2c1`, for which the IC50 stood at 8.853 µg/mL (≈ 17.6 µM) in data set [1]; 35.3 µg/mL (≈ 70.3 µM) in data set [3]; 15.1 µg/mL (≈ 29.9 µM) in data set [4]; 5.25 µg/mL (≈ 10.4 µM) in data set [5]; 24.41 µg/mL (≈ 48.6 µM) in data set [2]. The same compound yielded a CC50 in data set [6] of 306 µg/mL (≈ 610 µM).
